Measured values taken from ChEMBL document CHEMBL4382255, “Design, synthesis and activity of Mnk1 and Mnk2 selective inhibitors containing thieno[2,3-d]pyrimidine scaffold” (Eur J Med Chem, 2019).
Calls of active or inactive are those of the source. Unless noted, the rule behind the calls is not given here.

Key:
Mus musculus [1] = organism: Mus musculus; assay: Inhibition of MNK in mouse 3T3L1 cells assessed as reduction of eIF4E phosphorylation at 3 uM after 2 hrs by Western blot analysis; format: cell-based
Outline: (§1)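 Mouse 3T3-L1 pre-adipocytes (DMEM high glucose, 10% heat-inactivated FBS, 37 °C, 5% CO₂) treated 2 h with compounds at 3 μM or lower concentrations down to 0.1 μM final; DMSO vehicle 0.03-0.05% final. RIPA lysates cleared, equal protein resolved by SDS-PAGE, immunoblotted for P-eIF4E and total eIF4E, fluorescent secondary detection.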

Mus musculus [2] = organism: Mus musculus; assay: Inhibition of MNK in mouse 3T3L1 cells assessed as reduction of eIF4E phosphorylation at 0.1 uM after 2 hrs by Western blot analysis; format: cell-based; outline: as §1
Mus musculus [3] = organism: Mus musculus; assay: Inhibition of mTORC2 in mouse 3T3L1 cells assessed as reduction in PKB phosphorylation at Ser473 residue at 0.1 to 5 uM after 2 hrs by Western blot analysis; format: cell-based
Outline: (§2)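 3T3-L1 cells treated 2 h with inhibitor at indicated concentrations (DMSO <0.05% v/v). RIPA lysates, equal protein by Bradford, SDS-PAGE and western blot with phospho-specific antibodies (ERK, RSK, PKB Ser473, 4E-BP1, rpS6); fluorescent secondary imaging. Quantified from three independent experiments, SEM error bars.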

Mus musculus [4] = organism: Mus musculus; assay: Inhibition of mTORC1 in mouse 3T3L1 cells assessed as reduction in rpS6 phosphorylation at Ser240/244 residues at 0.1 to 5 uM after 2 hrs by Western blot analysis; format: cell-based; outline: as §2
Mus musculus [5] = organism: Mus musculus; assay: Inhibition of mTORC1 in mouse 3T3L1 cells assessed as reduction in 4EBP1 at Ser65 residue phosphorylation at 0.1 to 5 uM after 2 hrs by Western blot analysis; format: cell-based; outline: as §2
[6] = target: MAP kinase-interacting serine/threonine-protein kinase 1 (Mus musculus) (UniProt O08605); assay: Inhibition of MNK1 in C57BL/6J mouse embryonic fibroblasts assessed as decrease in eIF4E phosphorylation at 5 uM after 2 hrs by Western blot analysis
MAP kinase-interacting serine/threonine-protein kinase 1 (Mus musculus), sequence (O08605 whole entry, the tested form may be a part): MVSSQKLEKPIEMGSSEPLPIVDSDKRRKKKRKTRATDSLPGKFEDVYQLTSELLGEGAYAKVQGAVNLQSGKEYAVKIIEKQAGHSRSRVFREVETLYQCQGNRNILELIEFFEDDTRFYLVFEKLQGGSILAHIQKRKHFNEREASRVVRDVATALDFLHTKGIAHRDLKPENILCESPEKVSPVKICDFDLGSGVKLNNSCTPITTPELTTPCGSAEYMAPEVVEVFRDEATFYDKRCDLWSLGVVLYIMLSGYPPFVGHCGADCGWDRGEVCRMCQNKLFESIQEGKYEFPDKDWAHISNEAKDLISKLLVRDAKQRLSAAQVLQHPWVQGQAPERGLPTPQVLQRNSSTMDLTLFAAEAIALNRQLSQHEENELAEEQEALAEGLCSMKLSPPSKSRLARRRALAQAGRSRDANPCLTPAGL
Outline: (§3)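 MEFs from E13.5 C57BL/6J embryos, wild-type, MNK1-KO or MNK2-KO (DMEM, 10% FBS), treated 2 h with inhibitor at indicated concentrations, including a lower-concentration series in MNK1-KO cells; CGP57380 at 50 μM as reference. Lysates analysed by SDS-PAGE/western blot for P-eIF4E; quantified from three independent experiments, SEM.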

[7] = target: MAP kinase-interacting serine/threonine-protein kinase 2 (Mus musculus) (UniProt Q8CDB0); assay: Inhibition of MNK2 in C57BL/6J mouse embryonic fibroblasts assessed as decrease in eIF4E phosphorylation at 5 uM after 2 hrs by Western blot analysis; outline: as §3
MAP kinase-interacting serine/threonine-protein kinase 2 (Mus musculus), sequence (Q8CDB0 whole entry): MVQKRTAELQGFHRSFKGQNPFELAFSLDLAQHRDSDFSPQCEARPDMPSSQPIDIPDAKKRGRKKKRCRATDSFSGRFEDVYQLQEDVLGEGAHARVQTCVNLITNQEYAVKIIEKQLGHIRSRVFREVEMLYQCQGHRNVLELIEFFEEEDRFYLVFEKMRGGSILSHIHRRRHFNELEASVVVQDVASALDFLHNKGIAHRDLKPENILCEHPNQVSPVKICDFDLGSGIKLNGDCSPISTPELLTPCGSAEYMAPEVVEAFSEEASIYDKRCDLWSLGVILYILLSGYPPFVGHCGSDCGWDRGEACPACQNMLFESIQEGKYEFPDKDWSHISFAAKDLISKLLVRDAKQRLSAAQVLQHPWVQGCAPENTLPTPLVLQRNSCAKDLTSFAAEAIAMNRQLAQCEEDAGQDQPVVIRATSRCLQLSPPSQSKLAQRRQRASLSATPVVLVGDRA

[8] = target: MAP kinase-interacting serine/threonine-protein kinase 1 (Mus musculus) (UniProt O08605); assay: Inhibition of MNK1 in C57BL/6J mouse embryonic fibroblasts assessed as decrease in eIF4E phosphorylation at 0.1 to 0.3 uM after 2 hrs by Western blot analysis relative to control; outline: as §3
[9] = target: MAP kinase-interacting serine/threonine-protein kinase 1 (Mus musculus) (UniProt O08605); assay: Inhibition of MNK1 in MNK2-knockout C57BL/6J mouse embryonic fibroblasts assessed as decrease in eIF4E phosphorylation at 0.3 to 5 uM after 2 hrs by Western blot analysis; outline: as §3
[10] = target: MAP kinase-interacting serine/threonine-protein kinase 1 (Homo sapiens) (UniProt Q9BUB5); assay: Inhibition of GST-fused MNK1a (unknown origin) expressed in HEK293 cells using eIF4E as substrate after 30 mins by Western blot analysis; format: cell-based
MAP kinase-interacting serine/threonine-protein kinase 1 (Homo sapiens), sequence (Q9BUB5 whole entry, looked up, the tested form may be a part): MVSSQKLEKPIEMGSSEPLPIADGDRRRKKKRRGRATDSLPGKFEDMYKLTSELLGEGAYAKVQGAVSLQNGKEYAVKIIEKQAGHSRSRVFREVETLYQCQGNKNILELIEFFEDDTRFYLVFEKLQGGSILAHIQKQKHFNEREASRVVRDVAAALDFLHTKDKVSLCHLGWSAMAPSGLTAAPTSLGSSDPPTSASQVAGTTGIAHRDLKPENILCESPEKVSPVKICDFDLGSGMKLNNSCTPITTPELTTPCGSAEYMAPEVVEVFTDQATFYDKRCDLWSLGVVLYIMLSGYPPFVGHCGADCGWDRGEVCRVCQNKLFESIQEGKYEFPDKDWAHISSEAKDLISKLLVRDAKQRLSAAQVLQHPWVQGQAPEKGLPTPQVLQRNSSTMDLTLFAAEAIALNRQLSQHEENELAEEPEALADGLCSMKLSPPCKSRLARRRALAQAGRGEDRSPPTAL
Outline: (§4)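 GST-MNK1a or GST-MNK2a expressed in transfected HEK293 cells, purified by glutathione pull-down. Incubated in 25 mM Tris-HCl pH 7.5, 50 mM KCl, 2 mM MgCl₂ with 20 µM ATP and 65 ng E. coli-expressed eIF4E, 30 °C, 30 min, ± inhibitor. Stopped with sample buffer; immunoblotted for P-eIF4E Ser209, eIF4E and GST. Conditions pre-set within linear range.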

[11] = target: MAP kinase-interacting serine/threonine-protein kinase 2 (Homo sapiens) (UniProt Q9HBH9); assay: Inhibition of GST-fused MNK2a (unknown origin) expressed in HEK293 cells using eIF4E as substrate after 30 mins by Western blot analysis; format: cell-based; outline: as §4
MAP kinase-interacting serine/threonine-protein kinase 2 (Homo sapiens), sequence (Q9HBH9 whole entry, looked up, the tested form may be a part): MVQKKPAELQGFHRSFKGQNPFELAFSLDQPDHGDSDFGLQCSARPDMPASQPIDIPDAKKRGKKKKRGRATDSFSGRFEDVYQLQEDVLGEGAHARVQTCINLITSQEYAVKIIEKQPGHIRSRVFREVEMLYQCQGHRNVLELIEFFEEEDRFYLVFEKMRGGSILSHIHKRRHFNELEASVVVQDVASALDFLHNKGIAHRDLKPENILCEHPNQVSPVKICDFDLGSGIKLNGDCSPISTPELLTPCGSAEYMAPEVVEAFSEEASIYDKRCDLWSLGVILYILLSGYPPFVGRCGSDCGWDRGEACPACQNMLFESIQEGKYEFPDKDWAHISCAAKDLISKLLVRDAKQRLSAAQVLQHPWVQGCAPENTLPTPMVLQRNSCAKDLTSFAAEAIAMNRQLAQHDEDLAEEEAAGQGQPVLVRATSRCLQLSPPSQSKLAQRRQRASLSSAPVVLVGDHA

[12] = target: T1, MAP kinase-interacting serine/threonine-protein kinase 1/2 (Homo sapiens) (UniProt Q9HBH9+Q9BUB5); assay: Inhibition of MNK in human MDA-MB-231 cells assessed as decrease in eIF4E phosphorylation at 1 uM after 2 hrs by Western blot analysis; format: cell-based
Outline: (§5)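 MDA-MB-231 cells treated with inhibitor at indicated concentrations for 2 h, or at 3 μM for times up to 72 h (DMSO vehicle <0.05%). Cells lysed in RIPA buffer; supernatants analysed by SDS-PAGE and western blot for P-eIF4E and total eIF4E. CGP57380 at 30 μM as reference.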

MDA-MB-231 [13] = assay: Antimigratory activity against human MDA-MB-231 cells after 24 hrs by DAPI staining-based Transwell assay; format: functional, cell-based
Outline: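 MDA-MB-231 cells pre-treated with inhibitor 60 min, then 3 x 10⁵ cells seeded into 8 μm-pore Transwell inserts pre-coated with 10 μg/ml collagen (collagen as attractant). After 24 h, migrated cells in bottom well stained with DAPI, imaged at ×10 and counted. Triplicate assays, mean ± SEM.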

MDA-MB-231 [14] = assay: Cell cycle arrest in human MDA-MB-231 cells at 0.3 to 6 uM after 2 hrs by propidium iodide staining-based flow cytometric analysis; format: ADME; settings: mda-mb-231, 2 h
Outline: (§6)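 MDA-MB-231 cells seeded at 5 x 10^5 cells/well, allowed 24 h to attach, then treated with inhibitor or vehicle. Harvested at ~70% confluence, fixed in methanol ≥2 h, stained with 1 µg/ml propidium iodide; ~20,000 cells analysed by flow cytometry for cell-cycle phase proportions including sub-G0. Mean ± SEM, n=5.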

MDA-MB-231 [15] = assay: Cell cycle arrest in human MDA-MB-231 cells assessed as accumulation of cells at sub-G0 phase at 0.3 to 6 uM after 2 hrs by propidium iodide staining-based flow cytometric analysis; format: ADME; settings: mda-mb-231, 2 h; outline: as §6
3T3-L1 = assay: Effect on total eIF4E protein level in mouse 3T3L1 cells at 3 uM after 2 hrs by Western blot analysis; format: ADME, cell-based; settings: 3t3-l1, 2 h; outline: as §1
[16] = target: Mitogen-activated protein kinase 1 and 3 (ERK2 and ERK1) (Mus musculus) (UniProt P63085+Q63844); assay: Stimulation of ERK1/2 phosphorylation at Thr202/Tyr204 residues in mouse 3T3L1 cells at 0.1 to 5 uM after 2 hrs by Western blot analysis; format: cell-based; outline: as §2
Mitogen-activated protein kinase 1 and 3 (ERK2 and ERK1) (Mus musculus), sequence (P63085 whole entry, looked up): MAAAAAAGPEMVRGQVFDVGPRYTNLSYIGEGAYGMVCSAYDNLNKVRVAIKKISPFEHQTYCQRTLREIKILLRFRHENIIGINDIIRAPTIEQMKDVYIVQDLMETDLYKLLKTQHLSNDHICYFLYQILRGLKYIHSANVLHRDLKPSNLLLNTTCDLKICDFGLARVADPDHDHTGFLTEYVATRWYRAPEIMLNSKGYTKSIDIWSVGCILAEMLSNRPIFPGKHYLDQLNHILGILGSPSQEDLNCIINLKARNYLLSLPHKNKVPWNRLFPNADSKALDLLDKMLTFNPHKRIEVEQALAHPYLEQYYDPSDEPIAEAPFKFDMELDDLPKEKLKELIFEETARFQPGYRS
Mitogen-activated protein kinase 1 and 3 (ERK2 and ERK1) (Mus musculus), sequence (Q63844 whole entry, looked up): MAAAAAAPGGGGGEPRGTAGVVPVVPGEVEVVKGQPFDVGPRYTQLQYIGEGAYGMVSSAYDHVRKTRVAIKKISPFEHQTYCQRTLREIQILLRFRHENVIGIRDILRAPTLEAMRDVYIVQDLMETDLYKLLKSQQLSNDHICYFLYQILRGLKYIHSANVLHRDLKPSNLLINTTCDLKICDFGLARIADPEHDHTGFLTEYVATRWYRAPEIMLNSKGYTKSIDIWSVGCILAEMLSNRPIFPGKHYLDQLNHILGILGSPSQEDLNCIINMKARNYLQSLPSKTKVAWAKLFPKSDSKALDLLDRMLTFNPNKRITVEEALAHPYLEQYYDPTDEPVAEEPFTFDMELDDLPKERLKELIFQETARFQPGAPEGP

Mus musculus [17] = organism: Mus musculus; assay: Stimulation of ERK signalling in mouse 3T3L1 cells assessed as increase in RSK phosphorylation at […] residue at 0.1 to 5 uM after 2 hrs by Western blot analysis; format: cell-based; outline: as §2
[18] = target: MAP kinase-interacting serine/threonine-protein kinase 2 (Mus musculus) (UniProt Q8CDB0); assay: Inhibition of MNK2 in MNK1-knockout C57BL/6J mouse embryonic fibroblasts assessed as decrease in eIF4E phosphorylation at 0.5 uM after 2 hrs by Western blot analysis; outline: as §3
[19] = target: MAP kinase-interacting serine/threonine-protein kinase 2 (Mus musculus) (UniProt Q8CDB0); assay: Inhibition of MNK2 in MNK1-knockout C57BL/6J mouse embryonic fibroblasts assessed as decrease in eIF4E phosphorylation at 0.003 to 0.03 uM after 2 hrs by Western blot analysis; outline: as §3
[20] = target: T1, MAP kinase-interacting serine/threonine-protein kinase 1/2 (Homo sapiens); assay: Inhibition of MNK in human MDA-MB-231 cells assessed as decrease in eIF4E phosphorylation at 3 uM up to 72 hrs by Western blot analysis; format: cell-based; outline: as §5
[21] = Inhibition in C57BL/6J mouse embryonic fibroblasts assessed as decrease in eIF4E phosphorylation at 0.1 to 0.3 uM after 2 hrs by Western blot analysis relative to control

inhibition [6]: 100%
inhibition [7]: 100%
inhibition [8]: 50%
inhibition [9]: Active
inhibition [10]: Active
inhibition [11]: Active
inhibition [12]: 100%
Activity [16]: Active
inhibition [18]: Active
inhibition [19]: Active
inhibition [20]: Active
inhibition [21]: 50%
Compound: Cc1c(C(=O)NCCCN2CCCC2)sc2ncnc(Nc3ccc(F)cc3OC(C)C)c12
MNK inhibition (active/not active) (Mus musculus [1]): Active
inhibition of eIF4E phosphorylation (active/not active) (Mus musculus [2]): Active
inhibition (Mus musculus [3]): inactive
inhibition (Mus musculus [4]): inactive
inhibition (Mus musculus [5]): inactive
inhibition (MDA-MB-231 [13]): Active
Activity (MDA-MB-231 [14]): Non-Toxic
Activity (MDA-MB-231 [15]): Non-Toxic
Activity (3T3-L1): Non-Toxic
Activity (Mus musculus [17]): Active
